The results in this text go back to PubChem BioAssay AID504323 (Broad Institute, 2011).

Structures are written as SMILES. Several values for one entry are separate records, joined by “and”; a condition that tells them apart may be missing. Identical values can stand only once. Activity calls are given as the source filed them.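 Rule for the calls: active = compounds lowering the viability signal whose fitted AC50 is no more than ten times their top tested dose; inconclusive = flat fit with a 30 to 70% drop, or poor fit; inactive = the rest.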 Bounds are passed on as bounds.

Test system in the first experiment: not listed separately
The experiment is described as follows: toxicity in U2OS HRE-luc cells, zinc medium, dose response, cytotoxicity control for HIF pathway activator project, zinc-supplemented medium, dry powder (AID 504323). The settings on record: U2OS HRE-luciferase cells, viability toxicity, luminescence; at 38 µM (top of the series). Put shortly:
(§1)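 Assay system: U2OS 3×HRE-luciferase reporter cells. Amount: 6,000 cells per well. Buffer or medium: 50 µM zinc sulfate final. Dosing: Eight-point compound series with threefold dilution steps. Schedule: 24 h attachment, then 24 h compound exposure at 37 °C. Technique: CellTiter-Glo luminescence for cell viability.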
As to `Cc1cccc(CNC(=O)c2cc(-c3ccccc3)on2)c1`, the activity change, negative = toxicity is -2.43% (inactive).
Still for that read-out and setting: the value for `CN1CCN(C(=O)c2cc(-c3ccccc3)on2)CC1` was 2.31% (inactive).
In the case of `Cc1ccc(CNc2nc(-c3ccccn3)nnc2-c2ccccc2)cc1`, the activity change, negative = toxicity was 4.61% (inactive).
Regarding `O=C(Nc1ncc(-c2ccccc2)o1)c1cc(-c2ccccc2)on1`, the activity change, negative = toxicity is -2.78% (inactive).
As to `O=C(NC1Cc2ccccc2C1)c1cc(-c2ccccc2)on1`, the activity change, negative = toxicity was -8.56% (inactive).
On to `O=C(c1cc(-c2ccccc2)on1)N1CCC(CO)CC1`, for which the activity change, negative = toxicity is 9.31% (inactive).
For `O=C(NCCCCO)c1cc(-c2ccccc2)on1`, the activity change, negative = toxicity was 6.82% (inactive).
For the molecule `CN(C)CCNC(=O)c1cc(-c2ccccc2)on1`, the activity change, negative = toxicity was 7.75% (inactive).
As for `Cc1cccc(Nc2nc(-c3ccccn3)nnc2-c2ccccc2)n1`, the activity change, negative = toxicity is -13.3% (inactive).
On the same count and under the same terms, under `c1ccc(-c2nnc(-c3ccccn3)nc2NCCc2ccccn2)cc1` stands 12.3% (inactive).
Same read-out and setting: under `CC(C)(C)OC(=O)N1CCN(Cc2ccc(O)c3ncccc23)CC1` stands 6.73% (inactive); under `OCC1CCN(Cc2ccc(O)c3ncccc23)CC1`, -18.1% (inactive); under `O=C(NCCN1CCCCC1)c1cc(-c2ccccc2)on1`, 14.1% (inactive).
With `Oc1ccc(CN2CCC(Cc3ccccc3)CC2)c2cccnc12`, the activity change, negative = toxicity was -1.98% (inactive).
On to `O=C(NCCCn1ccnc1)c1cc(-c2ccccc2)on1`, for which the activity change, negative = toxicity is -5.48% (inactive).
Still for that read-out and setting: the value for `Cc1cccc(CNc2nc(-c3ccccn3)nnc2-c2ccccc2)c1` was -2.48% (inactive).
On to `CCCCNC(=O)c1cc(-c2ccccc2)on1`, for which the activity change, negative = toxicity was 15.6% (inactive).
With `O=C(Nc1cn2ccccc2n1)c1cc(-c2ccccc2)on1`, the activity change, negative = toxicity is 10.3% (inactive).
On to `c1ccc(-c2nnc(-c3ccccn3)nc2NCC2CCOCC2)cc1`, for which the activity change, negative = toxicity was 14.9% (inactive).
On to `c1ccc(-c2cnc(Nc3nc(-c4ccccn4)nnc3-c3ccccc3)s2)cc1`, for which the activity change, negative = toxicity was 10.3% (inactive).
The same measure, in the same setting: under `CN1CCN(c2nc(-c3ccccn3)nnc2-c2ccccc2)CC1` stands -11.4% (inactive).
Turning to `CC1CN(Cc2ccc(O)c3ncccc23)CC(C)O1` (centres undefined), the activity change, negative = toxicity was -3.44% (inactive).
The same measure, in the same setting: under `O=C(NCCCN1CCOCC1)c1cc(-c2ccccc2)on1` stands 15.2% (inactive).
Turning to `O=C(c1cc(-c2ccccc2)on1)N1CCC(N2CCOCC2)CC1`, the activity change, negative = toxicity is 2.52% (inactive).
Consider `C[C@H](Nc1nc(-c2ccccn2)nnc1-c1ccccc1)C1CCCCC1`, for which the activity change, negative = toxicity was -13.5% (inactive).
Consider `c1ccc(-c2nnc(-c3ccccn3)nc2N2CCC(C3CCCCC3)C2)cc1` (centres undefined), for which the activity change, negative = toxicity is 25.2% (inactive).
`O=C(c1cc(-c2ccccc2)on1)N1CCC(N2CCCC2)CC1`: the activity change, negative = toxicity is 4.1% (inactive).
Turning to `c1ccc(-c2nnc(-c3ccccn3)nc2NCCCN2CCOCC2)cc1`, the activity change, negative = toxicity is 23.8% (inactive).
With `c1ccc(-c2nnc(-c3ccccn3)nc2NCc2ccccn2)cc1`, the activity change, negative = toxicity was -3.76% (inactive).
With `O=C(NCCN1CCOCC1)c1cc(-c2ccccc2)on1`, the activity change, negative = toxicity was 10.8% (inactive).
Consider `O=C(Nc1nc(-c2ccccc2)cs1)c1cc(-c2ccccc2)on1`, for which the activity change, negative = toxicity is 7.74% (inactive).
Same read-out and setting: the value for `Cn1c(-c2ccccc2)cnc1NC(=O)c1cc(-c2ccccc2)on1` was -1.6% (inactive); that for `O=C(c1cc(-c2ccccc2)on1)N1CCc2cccnc21` was -4.78% (inactive).
Regarding `Oc1ccc(CN2CCc3ccccc3C2)c2cccnc12`, the activity change, negative = toxicity was -93.5% (inactive) and -0.278% (inactive).
On to `C=CCNc1nc(-c2ccccn2)nnc1-c1ccccc1`, for which the activity change, negative = toxicity was 29% (inactive).
Same read-out and setting: under `c1ccc(-c2nnc(-c3ccccn3)nc2N2CCN(c3ccncc3)CC2)cc1` stands 16.2% (inactive).
The same measure, in the same setting: under `Cc1ccc(NC(=O)c2cc(-c3ccccc3)on2)cn1` stands -11.1% (inactive).
On to `OCC1CCN(c2nc(-c3ccccn3)nnc2-c2ccccc2)CC1`, for which the activity change, negative = toxicity was 10.9% (inactive).
As to `CN(C)c1nc(-c2ccccn2)nnc1-c1ccccc1`, the activity change, negative = toxicity was 33.4% (inactive).
Still for that read-out and setting: the value for `c1ccc(-c2nnc(-c3ccccn3)nc2NCC2CC2)cc1` was 20.9% (inactive); that for `c1ccc(-c2nnc(-c3ccccn3)nc2NCCN2CCOCC2)cc1` was 3.62% (inactive).
Regarding `O=C(NCC1CC1)c1cc(-c2ccccc2)on1`, the activity change, negative = toxicity was 22.5% (inactive).
In the case of `c1ccc(CCNc2nc(-c3ccccn3)nnc2-c2ccccc2)cc1`, the activity change, negative = toxicity is -7.93% (inactive).
In the case of `COc1ccccc1N1CCN(Cc2ccc(O)c3ncccc23)CC1`, the activity change, negative = toxicity is -14.5% (inactive).
As for `Cc1ccc(CNC(=O)c2cc(-c3ccccc3)on2)cc1`, the activity change, negative = toxicity is -12.8% (inactive).
As to `Cc1cccc(NC(=O)c2cc(-c3ccccc3)on2)n1`, the activity change, negative = toxicity was 2.1% (inactive).
As for `c1ccc(-c2nnc(-c3ccccn3)nc2NCc2cccnc2)cc1`, the activity change, negative = toxicity is 30.2% (inactive).
As for `COc1cccc(CNc2nc(-c3ccccn3)nnc2-c2ccccc2)c1`, the activity change, negative = toxicity was -8.43% (inactive).
Turning to `Cc1ccc(Nc2nc(-c3ccccn3)nnc2-c2ccccc2)cn1`, the activity change, negative = toxicity was 3.19% (inactive).
For `O=C(NCCCO)c1cc(-c2ccccc2)on1`, the activity change, negative = toxicity is 3.54% (inactive).
On the same count and under the same terms, the value for `c1ccc(-c2cccc(CNc3nc(-c4ccccn4)nnc3-c3ccccc3)c2)cc1` was 21.1% (inactive).
Regarding `O=C(Nc1ccc2ccccc2n1)c1cc(-c2ccccc2)on1`, the activity change, negative = toxicity was 16.8% (inactive).
Consider `c1ccc(-c2ccc(CNc3nc(-c4ccccn4)nnc3-c3ccccc3)cc2)cc1`, for which the activity change, negative = toxicity is 7.11% (inactive).
For the molecule `Cn1c(NC(=O)c2cc(-c3ccccc3)on2)nc2ccccc21`, the activity change, negative = toxicity is 16% (inactive).
With `Oc1ccc(CNC2CCc3ccccc32)c2cccnc12` (centres undefined), the activity change, negative = toxicity is -6.14% (inactive).
For `Cc1ccccc1CNc1nc(-c2ccccn2)nnc1-c1ccccc1`, the activity change, negative = toxicity was -8.68% (inactive).
In the case of `c1ccc(-c2csc(Nc3nc(-c4ccccn4)nnc3-c3ccccc3)n2)cc1`, the activity change, negative = toxicity is -2.4% (inactive).
Take `O=C(NCC1CCCCC1)c1cc(-c2ccccc2)on1`: the activity change, negative = toxicity is -11% (inactive).
Regarding `OCCCNc1nc(-c2ccccn2)nnc1-c1ccccc1`, the activity change, negative = toxicity is 17.6% (inactive).
On the same count and under the same terms, the value for `O=C(c1cc(-c2ccccc2)on1)N1CCN(c2ccncc2)CC1` was -1.95% (inactive); that for `Cc1ccccc1CNC(=O)c1cc(-c2ccccc2)on1` was 6.54% (inactive).
On to `O=C(Nc1nnc(-c2ccccc2)s1)c1cc(-c2ccccc2)on1`, for which the activity change, negative = toxicity was 16.2% (inactive).
`O=C(Nc1cnc2ccccc2c1)c1cc(-c2ccccc2)on1`: the activity change, negative = toxicity was 5.21% (inactive).
Same read-out and setting: under `c1ccc(-c2nnc(-c3ccccn3)nc2N2CCC(N3CCOCC3)CC2)cc1` stands 21.5% (inactive); under `O=C(Nc1ncc2ccccc2n1)c1cc(-c2ccccc2)on1`, -15.3% (inactive).
As for `Clc1cccc(CNc2nc(-c3ccccn3)nnc2-c2ccccc2)c1`, the activity change, negative = toxicity is -1.81% (inactive).
For the molecule `O=C(Nc1nc2ccccc2s1)c1cc(-c2ccccc2)on1`, the activity change, negative = toxicity was 18.7% (inactive).
With `CC(C)(C)CCNc1nc(-c2ccccn2)nnc1-c1ccccc1`, the activity change, negative = toxicity was -16.3% (inactive).
Consider `COc1ccc(CNc2nc(-c3ccccn3)nnc2-c2ccccc2)cc1`, for which the activity change, negative = toxicity is 1.65% (inactive).
Turning to `O=C(NCc1ccccc1)c1cc(-c2ccccc2)on1`, the activity change, negative = toxicity was 4.7% (inactive).
As to `c1ccc(-c2nnc(-c3ccccn3)nc2N2CCC(c3ccccc3)C2)cc1` (centres undefined), the activity change, negative = toxicity was -12.2% (inactive).
On to `CC(C)(C)CCNC(=O)c1cc(-c2ccccc2)on1`, for which the activity change, negative = toxicity is -8.3% (inactive).
Take `c1ccc(CNc2nc(-c3ccccn3)nnc2-c2ccccc2)cc1`: the activity change, negative = toxicity was 11.5% (inactive).
Take `CC(Nc1nc(-c2ccccn2)nnc1-c1ccccc1)c1ccccc1` (centres undefined): the activity change, negative = toxicity is -0.542% (inactive).

The subject of a further experiment is U2OS HRE-luciferase cells, viability toxicity, luminescence. The description is as above.
Conditions: not given
An outline of the steps: as §1
On to `Cn1c(-c2ccccc2)cnc1Nc1nc(-c2ccccn2)nnc1-c1ccccc1`, for which the AC50 is > 38 µM (inactive).
`c1ccc(-c2nnc(Nc3nc(-c4ccccn4)nnc3-c3ccccc3)s2)cc1`: the AC50 is > 38 µM (inactive).
Still for that read-out and setting: the value for `O=C(NC1CCc2ccccc2C1)c1cc(-c2ccccc2)on1` (centres undefined) was > 38 µM (inactive).
Take `c1ccc(-c2nnc(-c3ccccn3)nc2Nc2cnc3ccccc3n2)cc1`: the AC50 was 10.1 µM.
In the case of `c1ccc(-c2nnc(-c3ccccn3)nc2Nc2nc3ccccc3s2)cc1`, the AC50 is 8.1 µM.
